How the values were obtained:
[1] = target: Beta-3 adrenergic receptor (Homo sapiens, UniProt P13945); assay: Agonist activity at human adrenergic beta3 receptor expressed in CHO cells assessed as cAMP accumulation; assay type: functional, cell-based
[2] = target: Beta-1 adrenergic receptor (Homo sapiens, UniProt P08588); assay: Agonist activity at human adrenergic beta1 receptor expressed in CHO cells assessed as cAMP accumulation; assay type: functional, cell-based
[3] = target: Beta-2 adrenergic receptor (Homo sapiens, UniProt P07550); assay: Agonist activity at human adrenergic beta2 receptor expressed in CHO cells assessed as cAMP accumulation; assay type: functional, cell-based
[4] = tested on: Cavia porcellus; assay: Bronchodilatory activity against histamine-induced bronchospasm in guinea pig administered via nebulizer; assay type: functional
Outline: (§1)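 Guinea pigs; agonist given as nebulised solution in dimethyl acetamide-saline vehicle at EC90 dose or 10-fold EC90 dose. Duration expressed as time to 50% recovery.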

[5] = Oral bioavailability in Beagle dog at 0.25 mg/kg by LC-MS/MS; assay type: ADME, organism-based, Canis lupus familiaris; conditions: in vivo
Outline: (§2)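 Female beagle dogs (n = 2), fasted 18 h, crossover design. Oral 0.25 mg base/kg by gavage in DMSO-PEG 200-distilled water (5:30:65); iv 0.052 mg base/kg via cephalic vein in DMSO-PEG 200-saline (10:45:45). Jugular blood sampled 0.03 (iv only) to 8 h. Plasma assayed by LC–MS/MS; noncompartmental parameters.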

[6] = Cmax in Beagle dog at 0.25 mg/kg, po by LC-MS/MS; assay type: ADME, organism-based, Canis lupus familiaris; set-up: dose 0.25 mg/kg, route oral; conditions: in vivo; outline: as §2
[7] = Half life in Beagle dog at 0.052 mg/kg, iv by LC-MS/MS; assay type: ADME, organism-based, Canis lupus familiaris; set-up: dose 0.052 mg/kg, route intravenous; conditions: in vivo; outline: as §2
[8] = Volume of distribution at steady state in Beagle dog at 0.052 mg/kg, iv by LC-MS/MS; assay type: ADME, organism-based, Canis lupus familiaris; set-up: dose 0.052 mg/kg, route intravenous; conditions: in vivo, read-out: Vdss; outline: as §2
[9] = Plasma clearance in Beagle dog at 0.052 mg/kg, iv by LC-MS/MS; assay type: ADME, organism-based, Canis lupus familiaris; set-up: dose 0.052 mg/kg, route intravenous; outline: as §2
[10] = Oral bioavailability in Han Wistar rat at 2.0 mg/kg by LC-MS/MS; assay type: ADME, organism-based; conditions: in vivo
Outline: (§3)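 Male Han Wistar rats, fasted 18 h. Oral dose 2.0 mg base/kg by gavage in DMSO-PEG 200-distilled water (5:30:65); iv dose 0.25 mg base/kg via tail vein in DMSO-PEG 200-saline (10:45:45). Blood sampled 0.03 (iv only) to 8 h post dose, n = 2 animals/time-point. Plasma assayed by LC–MS/MS; parameters from noncompartmental analysis.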

[11] = Volume of distribution at steady state in Han Wistar rat at 0.25 mg/kg, iv by LC-MS/MS; assay type: ADME, organism-based; set-up: dose 0.25 mg/kg, route intravenous; conditions: in vivo, read-out: Vdss; outline: as §3
[12] = Half life in Han Wistar rat at 0.25 mg/kg, iv by LC-MS/MS; assay type: ADME, organism-based; set-up: dose 0.25 mg/kg, route intravenous; conditions: in vivo; outline: as §3
[13] = Plasma clearance in Han Wistar rat at 0.25 mg/kg, iv by LC-MS/MS; assay type: ADME, organism-based; set-up: dose 0.25 mg/kg, route intravenous; outline: as §3
[14] = target: Beta-2 adrenergic receptor (Cavia porcellus, UniProt Q8K4Z4); assay: Agonist activity at adrenergic beta2 receptor in guinea pig trachea assessed as inhibition of electrically-stimulated contraction; assay type: functional
[15] = tested on: Liver microsomes; assay: Metabolic stability in human liver microsomes with 125 pmol/mL P450 assessed as compound turnover ratio at 5 uM after 30 mins by LC-MS method relative to verapamil; assay type: ADME, Microsome; conditions: 0.5 h
[16] = tested on: Cavia porcellus; assay: Bronchodilatory activity against histamine-induced bronchospasm in guinea pig assessed as time taken for 50% recovery of bronchospasm at EC90 administered via nebulizer; assay type: functional; outline: as §1
[17] = tested on: Cavia porcellus; assay: Bronchodilatory activity against histamine-induced bronchospasm in guinea pig assessed as time taken for 50% recovery of bronchospasm at 10-fold EC90 administered via nebulizer; assay type: functional; outline: as §1
[18] = Stability of the compound in solid state at 4 degC after 18 days; assay type: physicochemical; conditions: 432 h
[19] = tested on: Liver microsomes; assay: Metabolic stability of the compound in human liver microsomes assessed as formation of N-({[3-(4-{[6-({(2R)-2-Hydroxy-2-[4-hydroxy-3-(hydroxy methyl)phenyl]ethyl}amino) hexyl]oxy}butyl)phenyl]amino} carbonyl)glycine acetate; assay type: ADME, Microsome
Outline: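 Incubated at 25 µM with human liver microsomes (and hepatocytes). Samples mixed with equal volume acetonitrile, centrifuged; supernatant analysed by reverse-phase gradient LC with electrospray MS detection for metabolites.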

[20] = Stability of the compound in methanol assessed as formation of methyl ester of N-({[3-(4-{[6-({(2R)-2-Hydroxy-2-[4-hydroxy-3-(hydroxy methyl)phenyl]ethyl}amino) hexyl]oxy}butyl)phenyl]amino} carbonyl)glycine acetate

Chain of Beta-2 adrenergic receptor (Homo sapiens, UniProt P07550) (P07550 whole entry): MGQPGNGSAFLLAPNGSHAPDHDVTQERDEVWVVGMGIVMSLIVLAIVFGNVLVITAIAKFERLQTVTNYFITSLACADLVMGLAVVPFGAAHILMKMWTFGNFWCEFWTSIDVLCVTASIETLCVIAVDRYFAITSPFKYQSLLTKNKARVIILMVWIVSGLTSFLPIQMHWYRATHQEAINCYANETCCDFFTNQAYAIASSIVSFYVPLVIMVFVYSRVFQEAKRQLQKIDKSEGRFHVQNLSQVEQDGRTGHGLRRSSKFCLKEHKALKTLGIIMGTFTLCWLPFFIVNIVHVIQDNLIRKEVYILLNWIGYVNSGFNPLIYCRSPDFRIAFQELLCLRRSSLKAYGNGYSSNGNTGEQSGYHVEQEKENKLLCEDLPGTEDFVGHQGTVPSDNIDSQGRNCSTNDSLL
Chain of Beta-3 adrenergic receptor (P13945 whole entry): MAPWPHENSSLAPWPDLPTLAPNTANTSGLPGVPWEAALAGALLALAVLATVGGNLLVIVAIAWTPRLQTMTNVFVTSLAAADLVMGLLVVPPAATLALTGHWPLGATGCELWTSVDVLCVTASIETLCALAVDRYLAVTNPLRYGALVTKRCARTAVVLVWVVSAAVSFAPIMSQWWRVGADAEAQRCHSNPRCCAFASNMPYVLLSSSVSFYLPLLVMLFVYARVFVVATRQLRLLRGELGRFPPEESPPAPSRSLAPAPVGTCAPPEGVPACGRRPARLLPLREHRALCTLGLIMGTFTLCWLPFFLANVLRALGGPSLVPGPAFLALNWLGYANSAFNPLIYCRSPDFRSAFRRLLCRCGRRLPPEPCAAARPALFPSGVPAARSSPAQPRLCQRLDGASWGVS
Chain of Beta-2 adrenergic receptor (Cavia porcellus, UniProt Q8K4Z4) (Q8K4Z4 whole entry): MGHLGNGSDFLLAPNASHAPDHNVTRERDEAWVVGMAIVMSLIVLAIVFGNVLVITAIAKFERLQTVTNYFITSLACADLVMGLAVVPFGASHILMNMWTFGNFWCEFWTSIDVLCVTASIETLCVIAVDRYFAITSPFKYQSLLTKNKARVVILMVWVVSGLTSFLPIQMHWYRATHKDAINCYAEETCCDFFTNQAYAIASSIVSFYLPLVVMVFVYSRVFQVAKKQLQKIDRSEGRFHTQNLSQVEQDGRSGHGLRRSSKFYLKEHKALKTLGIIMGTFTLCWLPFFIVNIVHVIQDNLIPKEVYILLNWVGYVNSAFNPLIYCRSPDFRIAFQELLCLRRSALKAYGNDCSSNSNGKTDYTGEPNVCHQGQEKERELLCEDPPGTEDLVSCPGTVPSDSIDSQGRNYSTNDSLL
Chain of Beta-1 adrenergic receptor (P08588 whole entry): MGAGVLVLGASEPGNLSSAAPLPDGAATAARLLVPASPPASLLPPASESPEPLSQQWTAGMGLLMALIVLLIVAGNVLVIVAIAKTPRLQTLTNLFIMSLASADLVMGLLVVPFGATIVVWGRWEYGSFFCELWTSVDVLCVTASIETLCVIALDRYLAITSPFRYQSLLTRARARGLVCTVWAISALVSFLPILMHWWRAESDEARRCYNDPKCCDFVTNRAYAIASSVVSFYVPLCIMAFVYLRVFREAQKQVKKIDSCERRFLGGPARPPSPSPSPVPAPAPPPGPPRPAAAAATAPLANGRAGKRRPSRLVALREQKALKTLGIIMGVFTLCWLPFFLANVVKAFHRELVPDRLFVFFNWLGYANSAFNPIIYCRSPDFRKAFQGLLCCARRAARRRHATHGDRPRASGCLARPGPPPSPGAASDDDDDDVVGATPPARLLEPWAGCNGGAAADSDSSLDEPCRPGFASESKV

O=c1ccn(-c2cccc(CCCCOCCCCCCNC[C@H](O)c3ccc(O)c(CO)c3)c2)c(=O)[nH]1 gave an EC50 [1] of 50.1 nM, an EC50 [2] of 50.1 nM and an EC50 [3] of 1.26 nM.

In the case of CC(=O)O.O=C1CNC(=O)N1c1cccc(CCCCOCCCCCCNC[C@H](O)c2ccc(O)c(CO)c2)c1, the EC90 [4] is reported as 25000 nM, the bioavailability [5] is reported as 5% and the Cmax [6] is reported as 12 ng/mL. It also gave a half-life [7] of 2 h, a Vd [8] of 0.8 L/kg and a clearance [9] of 13 mL/min/kg. The bioavailability [10] was 2%, the Vd [11] was 2 L/kg and the half-life [12] was 0.3 h. The clearance [13] was 120 mL/min/kg, the EC50 [14] was 0.794 nM and the Ratio [15] was 0.86. For the same compound, the EC50 [1] was 100 nM, the EC50 [2] was 79.4 nM and the EC50 [3] was 0.631 nM. For the same compound, the Time [16] was 12 h, the Time [17] was 18 h and the Stability [18] was “Unstable”. The Stability [19] was “Unstable” and the Stability [20] was “Unstable”.

CC(=O)O.O=C1CNC(=O)N1c1ccc(CCCCOCCCCCCNC[C@H](O)c2ccc(O)c(CO)c2)cc1 showed a Ratio [15] of 0.3, an EC50 [1] of 31.6 nM and an EC50 [2] of 79.4 nM. For the same compound, the EC50 [3] was 2 nM.

O=C1CNC(=O)N1c1ccccc1CCCCOCCCCCCNC[C@H](O)c1ccc(O)c(CO)c1 gave a Ratio [15] of 0.46, an EC50 [1] of 200 nM and an EC50 [2] of 200 nM. It also gave an EC50 [3] of 2.51 nM.

CC(=O)O.CC1(C)NC(=O)N(c2cccc(CCCCOCCCCCCNC[C@H](O)c3ccc(O)c(CO)c3)c2)C1=O showed a Ratio [15] of 0.48, an EC50 [1] of 63.1 nM and an EC50 [2] of 200 nM. The EC50 [3] was 0.794 nM.

In the case of CC(=O)O.O=C1CN(c2cccc(CCCCOCCCCCCNC[C@H](O)c3ccc(O)c(CO)c3)c2)C(=O)N1, the EC50 [14] is reported as 2.51 nM, the Ratio [15] is reported as 0.4 and the EC50 [1] is reported as 316 nM. For the same compound, the EC50 [2] was 200 nM and the EC50 [3] was 2.51 nM.

For CC(=O)O.O=C1CNC(=O)N1Cc1cccc(CCCCOCCCCCCNC[C@H](O)c2ccc(O)c(CO)c2)c1, the Ratio [15] was 1.62, the EC50 [1] was 39.8 nM and the EC50 [2] was 126 nM. The EC50 [3] was 1.26 nM.

CC(=O)O.O=C1CN(Cc2cccc(CCCCOCCCCCCNC[C@H](O)c3ccc(O)c(CO)c3)c2)C(=O)N1 gave a Ratio [15] of 0.75, an EC50 [1] of 63.1 nM and an EC50 [2] of 79.4 nM. For the same compound, the EC50 [3] was 0.631 nM.

In the case of O=C1NC(=O)N(Cc2cccc(CCCCOCCCCCCNC[C@H](O)c3ccc(O)c(CO)c3)c2)C1=O, the EC50 [1] is reported as 25.1 nM, the EC50 [2] is reported as 50.1 nM and the EC50 [3] is reported as 0.794 nM.

For CC(=O)O.NC(=O)CN1C(=O)CN(c2cccc(CCCCOCCCCCCNC[C@H](O)c3ccc(O)c(CO)c3)c2)C1=O, the Ratio [15] was 0.91, the EC50 [1] was 79.4 nM and the EC50 [2] was 158 nM. For the same compound, the EC50 [3] was 0.251 nM.

O=c1cc[nH]c(=O)n1-c1cccc(CCCCOCCCCCCNC[C@H](O)c2ccc(O)c(CO)c2)c1 [listing 1 of 2 here] gave an EC50 [1] of 398 nM, an EC50 [2] of 251 nM and an EC50 [3] of 0.794 nM.

In the case of O=c1cc[nH]c(=O)n1-c1cccc(CCCCOCCCCCCNC[C@H](O)c2ccc(O)c(CO)c2)c1 [listing 2 of 2 here], the EC50 [14] is reported as 0.2 nM.

O=C(O)CNC(=O)Nc1cccc(CCCCOCCCCCCNC[C@H](O)c2ccc(O)c(CO)c2)c1 [listing 1 of 2 here] gave a Ratio [15] of 0.55, an EC50 [1] of 100 nM and an EC50 [2] of 126 nM. For the same compound, the EC50 [3] was 1 nM.

Work on O=C(O)CNC(=O)Nc1cccc(CCCCOCCCCCCNC[C@H](O)c2ccc(O)c(CO)c2)c1 [listing 2 of 2 here] yielded an EC50 [14] of 1 nM.

Work on OCc1cc(C(O)CNCCCCCCOCCCCc2ccccc2)ccc1O (stereo unspecified) [SALMETEROL] yielded an EC90 [4] of 50000 nM and an EC50 [14] of 5.01 nM.

Source: ChEMBL document CHEMBL1811800, “The discovery of long-acting saligenin β₂ adrenergic receptor agonists incorporating hydantoin or uracil rings” (Bioorg Med Chem, 2011)
